Source: ChEMBL document CHEMBL1137675, “Convenient one-pot synthesis of novel 2-substituted benzimidazoles, tetrahydrobenzimidazoles and imidazoles and evaluation of their in vitro antibacterial and antifungal activities” (2009)
Values after ≈ are worked out from the molar mass of the structure shown.

Key:
[1] = tested on: Salmonella typhimurium; assay: Antibacterial activity against Salmonella Typhimurium MTCC 98 at 37 degC after 24 hrs by filter paper disk method; format: functional, Salmonella enterica subsp. enterica serovar Typhimurium; conditions: for MIC: Salmonella enterica, MTCC 98, 24 h
In short: (§1)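 Compounds were taken from a 1 mg/ml DMSO stock and serially diluted two-fold over a 300 to 18.75 range, then loaded onto sterile 8 mm paper discs. Bacteria were grown overnight in nutrient broth at 37 °C, pelleted, and resuspended in sterile NSS to 10⁵ cfu/ml. About 0.1 ml was spread on NA plates. Plates were incubated 24 h at 37 °C with a solvent control disc, and inhibition zone diameter was read in mm.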

[2] = tested on: Trichoderma viride; assay: Antifungal activity against Trichoderma viride at 28 degC after 72 hrs; format: functional
In short: (§2)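 Filamentous fungi were kept on SDA at 28 °C. Spores from 7-day cultures were suspended in sterile normal saline to about 10⁵ cfu/ml, and about 0.1 ml was spread on SDA plates. Compounds were serially diluted two-fold in DMSO and impregnated on 8 mm discs, with a solvent control disc on each plate. Plates were held at 28 °C for 72 h or more, and inhibition zone diameter was read in mm.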

[3] = tested on: Helminthosporium; assay: Antifungal activity against Helminthosporium oryzae 2537 ICAR at 28 degC after 72 hrs; format: functional; in short: as §2
[4] = tested on: Aspergillus niger; assay: Antifungal activity against Aspergillus niger at 28 degC after 72 hrs; format: functional; in short: as §2
[5] = tested on: Penicillium sp.; assay: Antifungal activity against Penicillium sp. at 28 degC after 72 hrs; format: functional; in short: as §2
[6] = tested on: Bacillus subtilis; assay: Antibacterial activity against Bacillus subtilis ATCC 6051 at 37 degC after 24 hrs by filter paper disk method; format: functional; conditions: for MIC: Bacillus subtilis, ATCC 6051, 24 h; in short: as §1
[7] = tested on: Staphylococcus aureus; assay: Antibacterial activity against Staphylococcus aureus MSSA 22 at 37 degC after 24 hrs by filter paper disk method; format: functional; conditions: for MIC: Staphylococcus aureus, MSSA 22, 24 h; in short: as §1
[8] = tested on: Escherichia coli; assay: Antibacterial activity against Escherichia coli K-12 at 37 degC after 24 hrs by filter paper disk method; format: functional; conditions: for MIC: Escherichia coli, K-12, 24 h; in short: as §1
[9] = tested on: Candida albicans; assay: Antifungal activity against Candida albicans IOA-109 at 37 degC after 18 to 48 hrs; format: functional
[10] = tested on: Helminthosporium; assay: Antifungal activity against Helminthosporium oryzae 2537 ICAR at 30 ug/disk at 28 degC after 72 hrs; format: functional, organism-based
In short: (§3)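 Disc diffusion on SDA; cultures were kept at 28 °C. Spores from 7-day cultures were suspended in sterile normal saline ([…] NaCl as printed) and diluted to about 10⁵ cfu/ml; about 0.1 ml was spread per plate. 8 mm discs carried compound from a DMSO stock, alongside a solvent disc and a nystatin disc. After 72 h or more at 28 °C, inhibition-zone diameter was read in mm.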

[11] = tested on: Candida albicans; assay: Antifungal activity against Candida albicans IOA-109 at 30 ug/disk at 37 degC after 18 to 48 hrs; format: functional, organism-based
In short: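 Disc diffusion on SDA. Inoculum was grown overnight in SD broth at 37 °C, centrifuged, and resuspended in sterile NSS to 10⁵ cfu/ml; about 0.1 ml was spread per plate. 8 mm discs carried compound from a DMSO stock, alongside a solvent disc and a nystatin disc. After 18–48 h at 37 °C, inhibition-zone diameter was read in mm.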

[12] = tested on: Trichoderma viride; assay: Antifungal activity against Trichoderma viride at 30 ug/disk at 28 degC after 72 hrs; format: functional, organism-based; in short: as §3
[13] = tested on: Aspergillus niger; assay: Antifungal activity against Aspergillus niger at 30 ug/disk at 28 degC after 72 hrs; format: functional, organism-based; in short: as §3
[14] = tested on: Penicillium sp.; assay: Antifungal activity against Penicillium sp. at 30 ug/disk at 28 degC after 72 hrs; format: functional, organism-based; in short: as §3
[15] = tested on: Staphylococcus aureus; assay: Antibacterial activity against Staphylococcus aureus MSSA 22 at 30 ug/disk at 37 degC after 24 hrs by filter paper disk method; format: functional; conditions: MSSA 22, 24 h, read-out: DIZ
In short: (§4)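 Disc diffusion on nutrient agar. Inoculum was grown overnight in NA broth at 37 °C, centrifuged, and resuspended in sterile NSS to 10⁵ cfu/ml; about 0.1 ml was spread per plate. Sterile 8 mm discs carried compound, with a 1 mg/ml DMSO stock diluted two-fold from 300 to 18.75. Controls were a solvent disc and a chloramphenicol disc. After 24 h at 37 °C, inhibition-zone diameter was read in mm.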

[16] = tested on: Bacillus subtilis; assay: Antibacterial activity against Bacillus subtilis ATCC 6051 at 30 ug/disk at 37 degC after 24 hrs by filter paper disk method; format: functional; conditions: ATCC 6051, 24 h, read-out: DIZ
In short: (§5)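 Chloramphenicol was given as a reference antibiotic disc. Bacteria were grown overnight in nutrient broth at 37 °C and adjusted to 10⁵ cfu/ml in sterile NSS. About 0.1 ml was spread on NA plates next to 8 mm discs, including a solvent disc. Plates were incubated 24 h at 37 °C, and zones of inhibition were measured in mm.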

[17] = tested on: Salmonella typhimurium; assay: Antibacterial activity against Salmonella Typhimurium MTCC 98 at 30 ug/disk at 37 degC after 24 hrs by filter paper disk method; format: functional, Salmonella enterica subsp. enterica serovar Typhimurium; conditions: Salmonella enterica, MTCC 98, 24 h; read-out: DIZ; in short: as §5
[18] = tested on: Escherichia coli; assay: Antibacterial activity against Escherichia coli K-12 at 30 ug/disk at 37 degC after 24 hrs by filter paper disk method; format: functional; conditions: K-12, 24 h, read-out: DIZ; in short: as §4

Row | Compound | diameter of the inhibition zone (DIZ) [1] [mm] | MIC [1] [µg/mL] | diameter of the inhibition zone (DIZ) [2] [mm] | MIC ([2]; Trichoderma viride, 72 h) [µg/mL] | diameter of the inhibition zone (DIZ) [3] [mm] | MIC ([3]; Helminthosporium, 72 h) [µg/mL] | diameter of the inhibition zone (DIZ) [4] [mm] | MIC ([4]; Aspergillus niger, 72 h) [µg/mL] | diameter of the inhibition zone (DIZ) [5] [mm] | MIC ([5]; Penicillium sp., 72 h) [µg/mL] | diameter of the inhibition zone (DIZ) [6] [mm] | MIC [6] [µg/mL] | diameter of the inhibition zone (DIZ) [7] [mm] | MIC [7] [µg/mL] | diameter of the inhibition zone (DIZ) [8] [mm] | MIC [8] [µg/mL] | diameter of the inhibition zone (DIZ) [9] [mm] | MIC ([9]; Candida albicans, IOA-109) [µg/mL] | other results
1 | CCCCCC[C@@H](O)C/C=C\CCCCCCCc1nc2c([nH]1)CCCC2 | 12 | 75 (≈ 200 µM) | 7 | 37.5 (≈ 100 µM) | 11 | 150 (≈ 400 µM) | 12 | 37.5 (≈ 100 µM) | 16 | 75 (≈ 200 µM) | 19 | 75 (≈ 200 µM) | 17 | 75 (≈ 200 µM) | 15 | 150 (≈ 400 µM) | 17 | 75 (≈ 200 µM) | 
2 | CCCCC/C=C\CC[C@H](O)CCCCCCCc1ncc[nH]1 | 12 | 75 (≈ 234 µM) | 6 | 75 (≈ 234 µM) | 12 | 150 (≈ 468 µM) | 14 | 150 (≈ 468 µM) | 19 | 150 (≈ 468 µM) | 19 | 37.5 (≈ 117 µM) | 15 | 150 (≈ 468 µM) | 12 | 150 (≈ 468 µM) | 18 | 75 (≈ 234 µM) | 
3 | CCCCCC[C@@H](O)C/C=C\CCCCCCCc1ncc[nH]1 | 12 | 75 (≈ 234 µM) | 6 | 75 (≈ 234 µM) | 13 | 150 (≈ 468 µM) | 13 | 150 (≈ 468 µM) | 18 | 150 (≈ 468 µM) | 18 | 37.5 (≈ 117 µM) | 15 | 150 (≈ 468 µM) | 12 | 150 (≈ 468 µM) | 18 | 75 (≈ 234 µM) | 
4 | CCCCCCCC/C=C/CCCCCCCc1nc2c([nH]1)CCCC2 | 10 | 75 (≈ 209 µM) | 6 | 37.5 (≈ 105 µM) | 12 | 150 (≈ 418 µM) | 13 | 37.5 (≈ 105 µM) | 17 | 75 (≈ 209 µM) | 19 | 75 (≈ 209 µM) | 16 | 75 (≈ 209 µM) | 17 | 150 (≈ 418 µM) | 18 | 75 (≈ 209 µM) | 
5 | C=CCCCCCCCCc1nc2cc(Cl)ccc2[nH]1 | 14 | 37.5 (≈ 129 µM) | 10 | 37.5 (≈ 129 µM) | 15 | 75 (≈ 258 µM) | 15 | 37.5 (≈ 129 µM) | 19 | 37.5 (≈ 129 µM) | 19 | 75 (≈ 258 µM) | 22 | 37.5 (≈ 129 µM) | 20 | 75 (≈ 258 µM) | 18 | 37.5 (≈ 129 µM) | 
6 | C=CCCCCCCCCc1nc2cc([N+](=O)[O-])ccc2[nH]1 | 12 | 37.5 (≈ 124 µM) | 8 | 37.5 (≈ 124 µM) | 10 | 75 (≈ 249 µM) | 15 | 37.5 (≈ 124 µM) | 18 | 37.5 (≈ 124 µM) | 19 | 37.5 (≈ 124 µM) | 22 | 150 (≈ 498 µM) | 20 | 75 (≈ 249 µM) | 18 | 37.5 (≈ 124 µM) | 
7 | NYSTATIN |  |  |  |  |  |  |  |  |  |  |  |  |  |  |  |  |  |  | inhibition zone (IZ) [10]: 18 mm; MIC [2]: 6 µg/mL; MIC [3]: 12.5 µg/mL; MIC [4]: 12.5 µg/mL; MIC [5]: 6 µg/mL; inhibition zone (IZ) [11]: 20 mm; inhibition zone (IZ) [12]: 15 mm; inhibition zone (IZ) [13]: 18 mm; MIC [9]: 6 µg/mL; inhibition zone (IZ) [14]: 20 mm
8 | C=CCCCCCCCCc1ncc[nH]1 | 14 | 74 (≈ 359 µM) | 6 | 75 (≈ 363 µM) | 12 | 150 (≈ 727 µM) | 11 | 150 (≈ 727 µM) | 16 | 150 (≈ 727 µM) | 22 | 37.5 (≈ 182 µM) | 16 | 150 (≈ 727 µM) | 15 | 150 (≈ 727 µM) | 19 | 75 (≈ 363 µM) | 
9 | O=C(N[C@H](CO)[C@H](O)c1ccc([N+](=O)[O-])cc1)C(Cl)Cl [CHLORAMPHENICOL] |  | 6 (≈ 18.6 µM) |  |  |  |  |  |  |  |  |  | 6 (≈ 18.6 µM) |  | 12.5 (≈ 38.7 µM) |  | 12.5 (≈ 38.7 µM) |  |  | zone of inhibition at 30 µg/disc [15]: 26 mm; zone of inhibition at 30 µg/disc [16]: 24 mm; zone of inhibition at 30 µg/disc [17]: 20 mm; zone of inhibition at 30 µg/disc [18]: 25 mm
